From BindingDB's records for doi:10.1021/jm00014a008 (Sterling Winthrop Research, 1995)

Target: Sodium channel protein type 5 subunit alpha (Homo sapiens, UniProt Q14524)
Test: Blockade of Na+ current in frog oocytes expressing human cardiac sodium channel (HH1)
Method in brief: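 HH1 transcripts injected into Xenopus laevis oocytes, incubated at room temperature 24–72 h. Two-microelectrode voltage clamp (3 M KCl electrodes), bath NaCl 140, KCl 2, CaCl2 1.8, MgCl2 1, HEPES 5 mM, pH 7.5, 21–23 °C. Holding −100 mV; peak current at the I–V maximum measured before and after test agent; IC50 in μM.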

Sodium channel protein type 5 subunit alpha, sequence (Q14524 whole entry): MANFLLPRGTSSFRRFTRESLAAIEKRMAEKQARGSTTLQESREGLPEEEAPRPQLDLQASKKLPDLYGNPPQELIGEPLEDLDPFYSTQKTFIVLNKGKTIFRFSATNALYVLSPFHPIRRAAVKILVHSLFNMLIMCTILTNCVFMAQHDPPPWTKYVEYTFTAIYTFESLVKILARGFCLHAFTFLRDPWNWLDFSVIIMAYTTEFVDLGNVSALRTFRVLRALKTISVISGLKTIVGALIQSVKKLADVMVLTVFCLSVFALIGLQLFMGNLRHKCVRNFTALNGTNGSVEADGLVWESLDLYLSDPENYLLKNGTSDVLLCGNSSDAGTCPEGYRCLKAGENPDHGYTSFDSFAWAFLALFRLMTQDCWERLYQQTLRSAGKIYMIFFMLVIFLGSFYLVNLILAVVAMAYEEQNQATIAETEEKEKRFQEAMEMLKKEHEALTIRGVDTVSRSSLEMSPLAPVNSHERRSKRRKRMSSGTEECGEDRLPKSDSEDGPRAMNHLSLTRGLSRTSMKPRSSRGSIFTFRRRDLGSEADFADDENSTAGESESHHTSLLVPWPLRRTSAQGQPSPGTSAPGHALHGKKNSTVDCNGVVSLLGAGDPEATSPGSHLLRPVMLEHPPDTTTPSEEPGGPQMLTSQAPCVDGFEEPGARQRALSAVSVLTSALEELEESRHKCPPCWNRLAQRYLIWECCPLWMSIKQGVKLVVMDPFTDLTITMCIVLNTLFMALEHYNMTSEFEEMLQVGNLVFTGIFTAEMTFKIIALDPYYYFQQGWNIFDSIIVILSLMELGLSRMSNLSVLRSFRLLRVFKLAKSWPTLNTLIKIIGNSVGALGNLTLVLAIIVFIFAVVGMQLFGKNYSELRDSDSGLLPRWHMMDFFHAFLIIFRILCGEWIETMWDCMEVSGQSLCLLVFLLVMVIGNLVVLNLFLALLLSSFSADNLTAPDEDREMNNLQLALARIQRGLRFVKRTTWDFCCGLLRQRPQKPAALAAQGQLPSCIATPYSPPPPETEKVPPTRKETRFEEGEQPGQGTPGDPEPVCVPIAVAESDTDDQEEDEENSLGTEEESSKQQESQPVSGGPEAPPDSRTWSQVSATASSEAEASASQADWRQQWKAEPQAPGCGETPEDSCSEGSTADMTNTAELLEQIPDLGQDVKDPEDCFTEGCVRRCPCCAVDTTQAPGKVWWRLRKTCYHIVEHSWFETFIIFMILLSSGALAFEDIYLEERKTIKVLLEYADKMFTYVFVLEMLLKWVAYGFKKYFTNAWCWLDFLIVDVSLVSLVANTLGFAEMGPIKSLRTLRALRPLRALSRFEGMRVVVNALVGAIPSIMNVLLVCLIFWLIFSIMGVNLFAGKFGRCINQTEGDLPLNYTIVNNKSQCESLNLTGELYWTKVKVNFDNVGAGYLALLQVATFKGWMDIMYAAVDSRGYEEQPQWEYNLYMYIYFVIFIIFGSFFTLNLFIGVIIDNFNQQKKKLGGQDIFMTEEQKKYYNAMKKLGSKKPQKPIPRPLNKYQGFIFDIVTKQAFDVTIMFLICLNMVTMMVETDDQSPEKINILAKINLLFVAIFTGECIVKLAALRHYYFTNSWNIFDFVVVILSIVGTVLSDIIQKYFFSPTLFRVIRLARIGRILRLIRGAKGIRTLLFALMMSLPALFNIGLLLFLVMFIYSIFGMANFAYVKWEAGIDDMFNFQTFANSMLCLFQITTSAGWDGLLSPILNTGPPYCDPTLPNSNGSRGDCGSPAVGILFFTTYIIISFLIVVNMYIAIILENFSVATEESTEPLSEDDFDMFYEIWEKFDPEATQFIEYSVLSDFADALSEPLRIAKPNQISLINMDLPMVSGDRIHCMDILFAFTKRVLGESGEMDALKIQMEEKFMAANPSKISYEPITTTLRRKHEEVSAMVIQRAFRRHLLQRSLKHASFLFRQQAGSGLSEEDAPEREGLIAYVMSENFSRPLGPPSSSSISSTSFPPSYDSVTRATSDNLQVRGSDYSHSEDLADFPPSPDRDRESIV

CSc1ccc([C@H]2N=C(OCc3ccc(NS(C)(=O)=O)cc3)N(C)Cc3ccccc32)cc1
IC50: > 30 µM
